This sample holds only a part of the variants without activity.
B1: tRNA (parent)
chain: GUUCCGUUGGCGUAAUGGUAACGCGUCUCCCUCCUAAGGAGAAGACUGCGGGUUCGAGUCCCGUACGGAACG

Variants of: B1
Test: yeast fitness relative to wild type (ratio to wild type); higher = fitter; tRNA-Arg(CCU), competitive growth, 37 C, YPD
Procedure, shortened: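 A pool of Saccharomyces cerevisiae strains, each with a tRNA-Arg(CCU) gene variant at the native genomic locus, was competed in YPD at 37°C for 24 hours across six parallel replicates. The variants had been chemically synthesised at a 3% per-site mutation rate over 69 sites, and gene amplicons before and after competition were read by 100-nucleotide paired-end sequencing. Darwinian fitness relative to wild type rested on changes in genotype frequencies. Genotypes required ≥ 100 starting reads, and estimates < 0.5 were set to 0.5.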

Variant	yeast fitness
A21U C55U	0.607
A21U A65G	0.942
A21U G44C	0.769
A21U C46U	0.86
A21U C46A	0.767
A21U C34U A42U U64A G68U	0.659
A21U G25A A69C	0.605
A21U U59A A69C	≤ 0.5
A21U C22U C49A G67A	≤ 0.5
A21U U26A A70C	≤ 0.5
A21U U64G A69G	≤ 0.5
A21U C22U G48A A57U	≤ 0.5
A21U A37U A43C C61U A70G	0.517
A21U C24A C30A C31G A43U U54G C62G	≤ 0.5
C22A A36C C55G C61A	0.611
C22A A57U G67A	0.545
C22A C24G	0.507
C22A C29G C62A A69U	≤ 0.5
A21U C60U	0.584
C22A C24A U26C U35C	≤ 0.5
A21U C30G A70U	0.677
A21U C22G G51C	≤ 0.5
A21U C22G C55A	≤ 0.5
A21U U35A	0.584

Variant	yeast fitness
A21U A40C G56A	≤ 0.5
C22A A37C A65G C66U	≤ 0.5
A21U A40C G58C A65C C66G	0.523
A21U G39C U47A	0.512
A21U C24A A45U C62A A69C	≤ 0.5
A21U C24A A69C	≤ 0.5
A21U C24A A69G	≤ 0.5
C22A C27A A36U G39C	≤ 0.5
C22A C29U C33G C46U C62U	≤ 0.5
A21U C27A	0.583
A21U C22U U32A G39A G51A A65U	≤ 0.5
A21U C24G C29G C49U	≤ 0.5
A21U G56C	0.579
C22A C24G A43G	≤ 0.5
A21U A70G	0.786
A21G U35C	0.728
A21G U35A	0.674
A21U C24U C27A U35C A37C A40U G67C	≤ 0.5
C22A C29A C66A	0.513
A21U C31U U54G	≤ 0.5
A21U G44A G56A	≤ 0.5
A21U C55U A65C	≤ 0.5
A21U C30U U32A	≤ 0.5
A21U C29G G58C	0.502

Variant	yeast fitness
A21U C29G G58A	≤ 0.5
A21U A42C	0.741
A21U G52C C61U	≤ 0.5
A21U A40U A69C	0.574
A21U U26A C30G A36C A57G	≤ 0.5
A21U C55G G68A A70C	≤ 0.5
A21U C22U G25A C49A	≤ 0.5
A21U U64G	0.709
A21U C30U G48A G67C A69U	≤ 0.5
C22A A69U	0.843
A21U A36G A45C	0.581
A21U G58A	0.721
C22A C27U A57U	≤ 0.5
A21U C55U G56A	0.567
A21U C22G C33U	0.572
C22A C29G C34G A42C C62G	≤ 0.5
C22A C31G C46A C49U	≤ 0.5
A21U C29G U35G G41C	≤ 0.5
A21U C22U G25A A57C G68U A69C	0.599
A21U C24G	≤ 0.5
A21U C24U	0.703
A21U C24A	0.578
A21U U26A U54A A70U	≤ 0.5
A21U C31A G39C C62G G68A	≤ 0.5

Variant	yeast fitness
C22A C29G G38C A65U	≤ 0.5
A21U G48A A57U	0.714
A21U G25A G50A G68U	≤ 0.5
A21U G23A A42C U59G A69C	≤ 0.5
A21U U35A G44A	≤ 0.5
A21U U28G	0.659
A21U A36U A45U A65U A70U	0.624
A21G U54C	0.937
A21G U54G	0.575
A21G U54A	0.575
A21U U35A A65C	≤ 0.5
A21U C27G A45C	≤ 0.5
A21U C24U C61U C66U	≤ 0.5
A21G U35C G63C	0.536
C22A C24A U26C C49U U64A	≤ 0.5
C22A A40C G50C	0.908
A21U C24U G56C G63A U64C G67C	≤ 0.5
C22A C27A	0.718
A21U C30G G41A A43C C55A	≤ 0.5
C22A C29G	0.55
C22A C24A U26C	0.559
A21U C49A G50C	≤ 0.5
A21U A40C A57C A70U	≤ 0.5
C22A C29U G56A C60G	≤ 0.5

Variant	yeast fitness
A21U G38C A65C	≤ 0.5
C22A C30U C34G A70U	≤ 0.5
A21U U54A A69U	≤ 0.5
C22A A43U C60A	≤ 0.5
A21U C24A A37U G48C	0.534
A21U C34G G68A	≤ 0.5
A21U C55U G68C	≤ 0.5
C22A C24U C30U C31G C66U	0.615
C22A C24G G52A G67C G68A	≤ 0.5
A21U A36C A45C G48A C55A	≤ 0.5
A21U G39C C55A A57C	≤ 0.5
C22A C29U A69U	0.592
A21U A69U	0.686
A21U A69G	0.826
C22A C31A	0.789
A21U U28G U59G	0.609
C22A C24U U28A A37G	≤ 0.5
A21U C30A U35C A40G	≤ 0.5
A21U U26G G50C	0.586
A21U C33U A43U C49G G50C C61U C66U	≤ 0.5
A21U A36C G38C	≤ 0.5
A21U C27A G50C G52C G67C	≤ 0.5
A21U A42G C60A	≤ 0.5
A21U G41A U54C	0.723

Variant	yeast fitness
A21G U53C A57C A69U	0.597
A21U C27G C30A G67A	≤ 0.5
A21U U28G A69C	0.529
A21G U32G G41C	≤ 0.5
A21U G41C	0.715
A21U G41A	0.727
A21U C34G G39A A57G C61U	≤ 0.5
A21G U47C	0.921
A21G U47A	0.822
A21U C22U A43C C49A	0.595
A21U C33U A57U U59C	0.639
A21U A37U A65C	0.672
A21U C29G C31G A43U G58A U59C	≤ 0.5
A21U C27U A37U C60G	≤ 0.5
A21U G38A	0.682
C22A A42C	0.635
C22A A42G	0.923
C22A A42U	0.677
A21U A36G A40C A69U	≤ 0.5
C22A A37C G56C	≤ 0.5
C22A C29A C61U	≤ 0.5
C22A C27U A43G C46G C49U A69C	≤ 0.5
A21U C46A C62U C66U	≤ 0.5
A21U A40G	0.633

Variant	yeast fitness
A21U U32G G51C A70G	≤ 0.5
A21U A37G	0.664
A21U G50A	0.629
A21G U59G U64C A65U	0.586
A21U C29G A57U A65C	≤ 0.5
A21G U59A	0.835
C22A C30G	0.636
C22A C30U	0.647
A21U U54C C55G C60A C61G C66G	≤ 0.5
C22A C24G G67C G68A	≤ 0.5
A21U C27G A43U	≤ 0.5
A21U A45U G52A	≤ 0.5
A21U C33G G58A C66U	≤ 0.5
A21U G23A U64C G67A	0.568
A21U U26C	0.657
C22A C29U C66G	≤ 0.5
C22A A42U C62U	0.549
A21U C22G C60G G68A	≤ 0.5
A21U A40G C49G	≤ 0.5
A21U C22U C55U	≤ 0.5
A21U G56C U64C	≤ 0.5
C22A A43C G63C G67A	≤ 0.5
A21U A45C	0.913

Source: the RNAGym collection of RNA variant scans (doi:10.1126/science.aae0568)
